Screening results from PubChem BioAssay.
The list is not random: actives were taken first. Their share in the collection is about 4.2%.
SENP1 inh: inhibitors of human SENP1 SUMO protease catalytic domain | inhibition, % at 10 µM | Q9P0U3 | recombinant SENP1 catalytic domain, CyPet-SUMO1-YPet FRET cleavage | AID 624204 | actives 0.21% (n = 360,000);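 active = inhibition at least 30% at 10 µM, raw YFP signal under a set limit, fluorescence ratio 0.5 to 1.5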
Target sequence (Q9P0U3 419-644 limits assumed): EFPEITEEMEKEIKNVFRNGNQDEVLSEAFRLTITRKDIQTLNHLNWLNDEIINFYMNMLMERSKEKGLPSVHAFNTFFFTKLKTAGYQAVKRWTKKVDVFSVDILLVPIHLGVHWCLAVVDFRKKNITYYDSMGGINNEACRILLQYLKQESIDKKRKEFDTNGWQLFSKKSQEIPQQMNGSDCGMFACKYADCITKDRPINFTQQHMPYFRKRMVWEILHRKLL
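Test system: human SENP1 catalytic domain; medium: Tris pH 8 buffer plus EDTA, NaCl, BME, BSA, NP40, catalase; incubation: 50 min reaction at room temperature; technique: FRET, CFP and YFP emission; controls: no-enzyme low control and enzyme-plus-DMSO high control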
CTSL1 counter: blocks F. hepatica cathepsin L1 in PFM18AAP counter-screen | recombinant F. hepatica cathepsin L1, Z-Leu-Arg-MCA fluorescence | inhibition, % at 5.96 µM | actives 0.49% (n = 300,000);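 active = inhibition above the mean of all tested compounds plus 3 SD, set per screening campaign, cut at about 17% in these data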
AHR activator: activators of human aryl hydrocarbon receptor | AID 2796 | activation, % at 5 µM | AHR-responsive luciferase reporter cells, luminescence | actives 2.5% (n = 320,000); in the data active = activation above about 47%
HDAC3 inh: human HDAC3 inhibition. recombinant HDAC3, fluorogenic peptide/trypsin coupled, fluorescence. inhibition, % at 8.3 µM. actives 0.15% (n = 320,000); in the data active = inhibition above about 26%, passing the limit was not always enough
Target sequence (O15379 whole entry, looked up): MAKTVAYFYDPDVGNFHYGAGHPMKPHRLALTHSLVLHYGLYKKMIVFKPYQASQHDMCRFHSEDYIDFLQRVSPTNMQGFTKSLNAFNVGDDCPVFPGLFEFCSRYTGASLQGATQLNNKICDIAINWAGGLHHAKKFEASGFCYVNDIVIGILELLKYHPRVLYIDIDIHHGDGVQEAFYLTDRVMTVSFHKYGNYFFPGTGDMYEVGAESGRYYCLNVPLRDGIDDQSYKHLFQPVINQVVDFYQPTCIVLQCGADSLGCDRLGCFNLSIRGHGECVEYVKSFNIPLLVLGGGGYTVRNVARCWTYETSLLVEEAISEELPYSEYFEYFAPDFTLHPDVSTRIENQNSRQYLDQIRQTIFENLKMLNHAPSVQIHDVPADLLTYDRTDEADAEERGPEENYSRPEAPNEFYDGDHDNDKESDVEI
PfM18AAP inh: PfM18AAP enzyme inhibition; recombinant PfM18AAP, H-Glu-NHMec fluorogenic cleavage; actives 1.2% (n = 290,000); inhibition, % at 7.35 µM; AID 1822;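 active = inhibition above the campaign mean inhibition over all tested compounds plus 3 SD, cut at about 28% in these data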
GAA850 FXN act: increases GAA850 frataxin promoter reporter activity | HEK293 lucGAA850 FXN promoter luciferase reporter, 24 h; percent of 10 µM SAHA response | activation, % at 6 µM | actives 0.56% (n = 360,000) | AID 540364;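 active = activation above the average of all compounds screened plus 3 SD, cutoff fixed separately per campaign, cut at about 7.5% in these data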
GAA30 FXN cntr: GAA30 FXN promoter activation counter-screen | actives 66% (n = 1,900) | AID 588350 | HEK293 lucGAA30 FXN promoter luciferase, 24 h; DMSO = 0%, 5 µM ipriflavone = 100% | activation, % at 6 µM | shares compounds with GAA850 FXN act;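 active = mean activation above the mean of solvent-only control wells plus 3 SD, cut at about 22% in these data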;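 also: counterscreen of GAA850 promoter hits where activity marks nonselective or luminescence artifacts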
GAA850 confirm: confirmation of GAA850 frataxin (FXN) promoter activators | shares compounds with GAA850 FXN act | AID 588351 | activation, % at 6 µM | actives 86% (n = 1,900) | HEK293 lucGAA850 FXN promoter luciferase reporter, 24 h; 100% = activation by SAHA;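 active = mean activation above a set limit taken from the primary screen, cut at about 8% in these data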
Numbers stand for hits; i = inactive; ? = inconclusive; nt = no result given.

SMILES | SENP1 inh | CTSL1 counter | AHR activator | HDAC3 inh | PfM18AAP inh | GAA850 FXN act | GAA30 FXN cntr | GAA850 confirm
CCOc1ccccc1NC(=O)CSc1ccc2nnc(-c3cccnc3)n2n1 | i | i | i | i | i | i | nt | nt
CCc1ccc(/C=N/Nc2ncnc3nc[nH]c23)cc1 | i | i | i | i | i | 11 | 132 | 54
CCc1nc2ccc(C(=O)NCCOc3ccc(OC)cc3)cn2c1N(CC)Cc1cccc(Br)c1 | i | nt | nt | nt | nt | i | nt | nt
C=C1C(=O)C23C(O)C1CCC2C12CCCC(C)(COC(C)=O)C1C(O)C3(O)OC2 (centres undefined) | i | nt | nt | nt | nt | i | nt | nt
CCOC(=O)N1CCN(S(=O)(=O)N2CCCC(C(=O)NCc3ccc(OC)cc3)C2)CC1 (centres undefined) | i | i | i | i | i | i | nt | nt
O=C(CCl)Nc1cc(S(=O)(=O)N2CCCCCC2)ccc1Cl | i | 79.6 | i | i | i | 10.8 | i | 13.8
Cc1noc(/C=C/N(C)C)c1S(=O)(=O)N1CCC(C(=O)Nc2ccc(Cl)cc2)CC1 | i | i | i | i | i | i | nt | nt
CC1CC(=O)NN=C1c1ccc(N(C)C)c([N+](=O)[O-])c1 (centres undefined) | i | i | i | i | i | 7.8 | 26 | 22
O=C(Cn1c(=O)oc2cc(S(=O)(=O)N3CCCCCC3)ccc21)NC1CCCCCCC1 | i | 17 | i | i | i | 16 | i | 16
O=C(NCc1cccs1)c1cc(-c2ccc(O)cc2)on1 | i | i | i | i | i | 8.9 | 103 | 32
CCCCC[C@@H](C)N1C[C@@H](COCc2ccccc2)Oc2cc(N3CCC[C@H]3COC)ccc2S1(=O)=O | i | nt | nt | nt | nt | nt | nt | nt
O=C(NC1CCCC1)N[C@@H]1CC[C@@H](CC(=O)N2CCOCC2)O[C@@H]1CO | i | nt | nt | nt | nt | nt | nt | nt
Cc1ccc(C)c(-c2ccc(=O)n(Cc3cccc(Br)c3)n2)c1 | i | i | i | i | i | 8.3 | i | i
COc1ccc(C2=NN(c3ccc(C(=O)O)cc3)C(c3ccc(OC)c(OC)c3)C2)cc1 (centres undefined) | i | i | i | i | i | 11 | 31 | 19
CCOc1ccc(-n2ccnc2SCC(=O)Nc2cc(C)on2)cc1 | i | i | i | i | i | i | nt | nt
COc1ccc(O)c(/C=N/Nc2nc(Nc3ccccc3)nc(-n3nc(C)cc3C)n2)c1 | i | i | i | i | i | 8.7 | i | 16.1
COC(=O)[C@@H]1[C@@H](C#N)C2(c3ccccc3-c3ccccc32)N(c2ccc(Cl)cc2)N1C#N | i | i | i | i | i | 12.4 | i | 19.1
COc1ccc(/C=N/n2cnn(Cc3ccccc3Cl)c2=S)cc1OC | i | i | i | i | i | i | nt | nt
O=C(O)Cc1cc(C(=O)Nc2ccc(Br)cc2)sc1-c1ccccc1 | nt | i | i | i | i | nt | nt | nt
CCCNC(=O)C1(C)CCCN(CCC(=O)c2ccccc2)C1 (centres undefined) | i | nt | nt | nt | nt | i | nt | nt
CCCn1c(SCCc2ccccc2)nc2c1c(=O)[nH]c(=O)n2C | i | i | i | i | i | i | nt | nt
O=C(NCCN1CCOCC1)c1cc(-c2ccccc2)on1 | i | i | i | i | i | 17 | 99 | 42
COc1ccc(C(C)=O)cc1CC1(C)C(=O)Nc2ccc(-c3ccccc3OC)cc21 (centres undefined) | i | nt | nt | nt | nt | 15 | i | 9.2
CCOC(=O)c1c(NC(=O)c2cccnc2Cl)sc(C(=O)N(C)C)c1C | i | i | i | i | i | 10 | i | i
Fc1cccc2sc(Nc3nc4c(F)cccc4s3)nc12 | i | i | i | i | i | i | nt | nt
SMILES | SENP1 inh | CTSL1 counter | AHR activator | HDAC3 inh | PfM18AAP inh | GAA850 FXN act | GAA30 FXN cntr | GAA850 confirm
COC(=O)c1c(NC(=O)CN2CCC3(O)CCCCC3C2c2cc(OC)ccc2OC)sc(C)c1C (centres undefined) | i | i | i | i | i | 12 | i | 9.9
CC(=O)c1ccc(NC(=O)CN2C(=O)NC(C)(C3CCCCC3)C2=O)cc1 (centres undefined) | i | nt | i | i | nt | i | nt | nt
COc1cccc(N2CCN(c3ccc4nnc(CCC(=O)Nc5ccc(OC)c(OC)c5)n4n3)CC2)c1 | i | i | i | i | i | i | nt | nt
N#Cc1ccc(S(=O)(=O)N2CCCCC2c2cc(C(=O)Nc3cccc4c3CCCC4)no2)cc1 (centres undefined) | i | nt | nt | nt | nt | 7.9 | 27 | 12
CN(c1ccc(C(=O)Nc2ccc3c(c2)OCCO3)cc1)S(C)(=O)=O | i | i | i | i | i | 9.2 | 93 | 29
COc1ccccc1Nc1nc(-c2cccs2)cs1 | i | i | i | i | i | 10 | 126 | 40
Cc1ccc(N2C(=O)N3[C@H](c4ccc(F)cc4)[C@@H]4C(=O)N(C5CCCCC5)C(=O)[C@@H]4[C@]3(Cc3ccccc3)C2=O)cc1 | i | i | i | i | i | 12 | 31 | 11
C=CCn1c(SCC(=O)OCc2ccccc2)nc2c1c(=O)n(C)c(=O)n2C | i | i | i | i | i | i | nt | nt
CCN(CC(O)CON=C1c2ccccc2-c2ccccc21)S(=O)(=O)c1ccc(C)cc1 (centres undefined) | i | i | i | i | i | 7.6 | i | 15.0
COc1ccc(-c2ccc(=O)n(Cc3c(F)cccc3Cl)n2)cc1 | i | i | i | i | i | 8.0 | 43.4 | 21.8
CC(CO)NS(=O)(=O)c1cc(Cl)ccc1F (centres undefined) | i | nt | nt | nt | nt | i | nt | nt
COc1ccc(N2C(=O)N3[C@H](c4ccc(Cl)cc4)[C@@H]4C(=O)N(C5CCCCC5)C(=O)[C@@H]4[C@]3(Cc3ccc(Cl)cc3)C2=O)cc1 | i | i | i | i | i | 7.9 | 31 | 12
O=C(NCCCN1CCOCC1)c1cc(-c2ccccc2)on1 | i | i | i | i | i | 17 | 101 | 56
C[C@@H]1CN([C@@H](C)CO)C(=O)c2cc(NS(=O)(=O)c3cccs3)ccc2O[C@H]1CN(C)Cc1ccc(C(F)(F)F)cc1 | i | nt | i | i | nt | i | nt | nt
COc1ccccc1C(O)c1ncc(-c2ccccc2C)[nH]1 (centres undefined) | i | nt | nt | nt | nt | i | nt | nt
O=C(O)c1ccc(NC(=S)Nc2ccccc2)cc1 | i | i | i | i | i | i | nt | nt
CC1(C(=O)OCc2cc(=O)n3cc(Br)ccc3n2)CC1(Cl)Cl (centres undefined) | i | i | i | i | i | 8.9 | 98.8 | 40.1
COc1ccc([N+](=O)[O-])cc1NC(=O)COC(=O)C12CC3CC(CC(O)(C3)C1)C2 | i | nt | nt | nt | nt | i | nt | nt
COc1ccc(CCN(C)C(=S)Nc2cccc(C)c2)cc1OC | i | i | i | i | i | i | nt | nt
Cc1cccc(/C=N\Nc2cn[nH]c(=O)c2Cl)c1 | i | i | i | i | i | 22 | 66 | 24
CC(C)C(=O)Nc1cccc(NC(=O)c2cccc([N+](=O)[O-])c2)c1 | i | i | i | i | i | i | nt | nt
Cc1nnc(SCC(=O)Nc2ccccc2)c2ccccc12 | i | i | i | i | i | i | nt | nt
Cc1nc(Nc2ccccc2Cl)sc1C(=O)Nc1ccccc1 | i | i | i | ? | i | 16.3 | 66.6 | 20.8
O=C(c1ccc(Br)cc1)N(Cc1nc2ccccc2c(=O)[nH]1)C1CCCC1 | i | i | i | i | i | i | nt | nt
O=C(CCS(=O)(=O)c1ccccc1)N(CCCN1CCOCC1)c1nc2ccc(F)cc2s1 | i | i | i | i | nt | 15 | 105 | 66
